What was measured:
[1] = In vivo pharmacokinetic assessment in mice, plasma LC-MS; settings: 300 µg IV, mouse plasma
Summary of the method: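 Female athymic nude mice, 6–7 weeks, got a single 300 µg tail-vein bolus in 100 µL PBS/5% ethanol. Blood was taken by cardiac puncture under CO2 anaesthesia pre-dose, at end of infusion, 0.25, 0.5, 1 and 2 h (3–5 mice/time point). EDTA plasma (1,200 rcf, 10 min), 100 µL extracted into 1 mL cold ethyl acetate. Quantified against 1/X2-weighted linear calibration. Non-compartmental AUC by linear trapezoid, extrapolated to infinity.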

SCC-4 xenografts = assay: Antitumor efficacy of intratumorally administered taccalonolides; format: in vivo; settings: intratumoral
[2] = tested on: murine xenograft models of breast cancer; settings: systemic i.p. injection ref 23, 25; cited from earlier work
[3] = human, microsomes
[4] = Hydrolysis of the C-15 acetoxy group of AF to AJ; format: physicochemical; settings: serum in vitro

SMILES	drug in the plasma 120 min after injection [1]	effect on tumor growth (SCC-4 xenografts; 20 µg total dose)	effect on tumor growth (SCC-4 xenografts; 80 µg total dose, over the course of the trial)	antitumor efficacy on systemic administration [2]	NADPH-free intrinsic clearance ([3]; pH 7.4) [µL/min/mg]	weight loss or other toxicities (SCC-4 xenografts; two 40 µg injections on days 0 and 3)	hydrolysis of the C-15 acetoxy group [4]	rate of clearance (microsomal intrinsic clearance) [3]	NADPH-dependent intrinsic clearance ([3]; pH 7.4) [µL/min/mg]
CC(=O)O[C@H]1[C@H]2[C@H]([C@@H]3[C@@H](O)[C@@H]4[C@H]([C@H](C)[C@H]5O[C@]56OC(=O)[C@@](C)(O)[C@]46C)[C@@]3(C)[C@H]1OC(C)=O)[C@@H](O)C(=O)[C@H]1C[C@@H]3O[C@@H]3[C@H](OC(C)=O)[C@]21C [taccalonolide AJ]	no drug detectable	no inhibition of tumor growth	robust and prolonged inhibition of tumor growth	no evidence of antitumor efficacy	–	–	–	–	–
CC(=O)O[C@@H]1[C@H]2[C@H]3[C@H]([C@H](OC(C)=O)[C@H](OC(C)=O)[C@]2(C)[C@H]2[C@H](C)[C@H]4O[C@]45OC(=O)[C@@](C)(O)[C@]5(C)[C@H]12)[C@]1(C)[C@H](C[C@@H]2O[C@@H]2[C@@H]1OC(C)=O)C(=O)[C@@H]3O [taccalonolide AF]	–	–	–	demonstrated antitumor efficacy	0	no associated weight loss or other toxicities	observed	–	–
CC(=O)CC(c1ccccc1)c1c(O)c2ccccc2oc1=O (centres unmarked) [warfarin]	–	–	–	–	0	–	–	no clearance	0
